From BindingDB's records for doi:10.1021/np500803e (Chungbuk National University, 2015)

Target: Signal transducer and activator of transcription 3 (Homo sapiens, UniProt P40763)
Assay: Inhibition of IL6-induced STAT3 activation in human Hep3B cells after 12 hrs by luciferase assay
Procedure, shortened: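 Hep3B cells stably carrying a pSTAT3-luciferase reporter, 2 × 10^4 cells/well, grown 24 h, then switched to serum-free medium. Stimulated with IL-6 (10 ng/mL) with or without sample for 12 h. Luciferase activity then read. IC50 taken as the mean of triplicate experiments. Stattic and genistein used as positive controls.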

Signal transducer and activator of transcription 3, sequence (P40763 whole entry): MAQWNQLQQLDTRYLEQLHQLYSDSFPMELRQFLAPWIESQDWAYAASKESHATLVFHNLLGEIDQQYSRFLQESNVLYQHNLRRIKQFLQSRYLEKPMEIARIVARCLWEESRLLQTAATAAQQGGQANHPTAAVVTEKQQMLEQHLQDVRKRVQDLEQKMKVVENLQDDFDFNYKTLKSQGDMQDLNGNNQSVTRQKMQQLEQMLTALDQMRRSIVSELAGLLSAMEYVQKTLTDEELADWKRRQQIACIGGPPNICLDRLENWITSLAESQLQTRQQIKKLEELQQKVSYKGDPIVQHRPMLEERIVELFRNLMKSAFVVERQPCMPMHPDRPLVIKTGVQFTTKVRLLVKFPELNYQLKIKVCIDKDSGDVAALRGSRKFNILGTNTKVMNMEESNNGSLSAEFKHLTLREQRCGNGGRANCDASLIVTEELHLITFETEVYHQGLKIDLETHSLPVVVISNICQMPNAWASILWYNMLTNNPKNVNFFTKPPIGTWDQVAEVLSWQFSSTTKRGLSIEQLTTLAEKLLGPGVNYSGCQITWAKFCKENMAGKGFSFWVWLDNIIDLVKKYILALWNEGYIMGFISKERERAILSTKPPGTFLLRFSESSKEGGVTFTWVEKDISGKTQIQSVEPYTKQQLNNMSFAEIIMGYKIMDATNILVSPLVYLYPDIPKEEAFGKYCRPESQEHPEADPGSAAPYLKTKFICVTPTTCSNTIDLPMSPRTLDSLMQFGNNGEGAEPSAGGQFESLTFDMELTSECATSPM

Structure (SMILES)	IC50 [µM]
CC(C)(/C=C/C[C@](C)(O[C@@H]1O[C@H](CO[C@@H]2O[C@H](CO)[C@@H](O)[C@H](O)[C@H]2O)[C@@H](O)[C@H](O)[C@H]1O)[C@H]1CC[C@]2(C)[C@@H]1[C@H](O)C[C@@H]1[C@@]3(C)C[C@@H](O)[C@H](O)C(C)(C)[C@@H]3CC[C@]12C)OO	> 30
C[C@@H]1O[C@@H](OC[C@H]2O[C@@H](O[C@@](C)(C/C=C/C(C)(C)OO)[C@H]3CC[C@]4(C)[C@@H]3[C@H](O)C[C@@H]3[C@@]5(C)C[C@@H](O)[C@H](O[C@@H]6O[C@H](CO)[C@@H](O)[C@H](O)[C@H]6O[C@@H]6O[C@H](CO)[C@@H](O)[C@H](O)[C@H]6O)C(C)(C)[C@@H]5CC[C@]34C)[C@H](O)[C@@H](O)[C@@H]2O)[C@H](O)[C@H](O)[C@H]1O	> 30
CC(C)(/C=C/C[C@](C)(O[C@@H]1O[C@H](CO)[C@@H](O)[C@H](O)[C@H]1O)[C@H]1CC[C@]2(C)[C@@H]1[C@H](O)C[C@@H]1[C@@]3(C)C[C@@H](O)[C@H](O[C@@H]4O[C@H](CO)[C@@H](O)[C@H](O)[C@H]4O[C@@H]4O[C@H](CO)[C@@H](O)[C@H](O)[C@H]4O)C(C)(C)[C@@H]3CC[C@]12C)OO	> 30
CC(C)/C=C/C[C@](C)(O[C@@H]1O[C@H](CO[C@@H]2O[C@@H](C)[C@H](O)[C@@H](O)[C@H]2O)[C@@H](O)[C@H](O)[C@H]1O)[C@H]1CC[C@]2(C)[C@@H]1[C@H](O)C[C@@H]1[C@@]3(C)C[C@@H](O)[C@H](O[C@@H]4O[C@H](CO)[C@@H](O)[C@H](O)[C@H]4O)C(C)(C)[C@@H]3CC[C@]12C	17.6
C=C(C)C(=O)CC[C@](C)(O[C@@H]1O[C@H](CO[C@@H]2O[C@@H](C)[C@H](O)[C@@H](O)[C@H]2O)[C@@H](O)[C@H](O)[C@H]1O)[C@H]1CC[C@]2(C)[C@@H]1[C@H](O)C[C@@H]1[C@@]3(C)C[C@@H](O)[C@H](O)C(C)(C)[C@@H]3CC[C@]12C	0.59
CC(C)/C=C/C[C@](C)(O[C@@H]1O[C@H](CO[C@@H]2O[C@@H](C)[C@H](O)[C@@H](O)[C@H]2O)[C@@H](O)[C@H](O)[C@H]1O)[C@H]1CC[C@]2(C)[C@@H]1[C@H](O)C[C@@H]1[C@@]3(C)CC[C@H](O[C@@H]4O[C@H](CO)[C@@H](O)[C@H](O)[C@H]4O[C@@H]4O[C@H](CO)[C@@H](O)[C@H](O)[C@H]4O)C(C)(C)[C@@H]3CC[C@]12C	4

More lines, now with the values ahead:

IC50 [µM]	Structure (SMILES)
0.27	C=C(C)C(=O)CC[C@](C)(O[C@@H]1O[C@H](CO[C@@H]2O[C@H](CO)[C@@H](O)[C@H](O)[C@H]2O)[C@@H](O)[C@H](O)[C@H]1O)[C@H]1CC[C@]2(C)[C@@H]1[C@H](O)C[C@@H]1[C@@]3(C)C[C@@H](O)[C@H](O)C(C)(C)[C@@H]3CC[C@]12C
19.2	C=C(C)C(=O)CC[C@](C)(O[C@@H]1O[C@H](CO[C@@H]2O[C@@H](C)[C@H](O)[C@@H](O)[C@H]2O)[C@@H](O)[C@H](O)[C@H]1O)[C@H]1CC[C@]2(C)[C@@H]1[C@H](O)C[C@@H]1[C@@]3(C)C[C@@H](O)[C@H](O[C@@H]4O[C@H](CO)[C@@H](O)[C@H](O)[C@H]4O[C@@H]4O[C@H](CO)[C@@H](O)[C@H](O)[C@H]4O)C(C)(C)[C@@H]3CC[C@]12C
> 30	CC(C)/C=C/C[C@](C)(O[C@@H]1O[C@H](CO[C@@H]2O[C@@H](C)[C@H](O)[C@@H](O)[C@H]2O)[C@@H](O)[C@H](O)[C@H]1O)[C@H]1CC[C@]2(C)[C@@H]1[C@H](O)C[C@@H]1[C@@]3(C)C[C@@H](O)[C@H](O[C@@H]4O[C@H](CO)[C@@H](O)[C@H](O)[C@H]4O[C@@H]4O[C@H](CO)[C@@H](O)[C@H](O)[C@H]4O)C(C)(C)[C@@H]3CC[C@]12C
17.1	C[C@@H]1O[C@@H](OC[C@H]2O[C@@H](O[C@@](C)(C/C=C/C(C)(C)O)[C@H]3CC[C@]4(C)[C@@H]3[C@H](O)C[C@@H]3[C@@]5(C)C[C@@H](O)[C@H](O[C@@H]6O[C@H](CO)[C@@H](O)[C@H](O)[C@H]6O)C(C)(C)[C@@H]5CC[C@]34C)[C@H](O)[C@@H](O)[C@@H]2O)[C@H](O)[C@H](O)[C@H]1O
0.5	CC(C)/C=C/C[C@](C)(O[C@@H]1O[C@H](CO[C@@H]2O[C@@H](C)[C@H](O)[C@@H](O)[C@H]2O)[C@@H](O)[C@H](O)[C@H]1O)[C@H]1CC[C@]2(C)[C@@H]1[C@H](O)C[C@@H]1[C@@]3(C)C[C@@H](O)[C@H](O)C(C)(C)[C@@H]3CC[C@]12C
